# Assay results pooled from the literature.
# Target: Interleukin-1 receptor-associated kinase 3 (IRAK3, Homo sapiens, UniProt Q9Y616)
# Residues used in one study (Q9Y616 1-596): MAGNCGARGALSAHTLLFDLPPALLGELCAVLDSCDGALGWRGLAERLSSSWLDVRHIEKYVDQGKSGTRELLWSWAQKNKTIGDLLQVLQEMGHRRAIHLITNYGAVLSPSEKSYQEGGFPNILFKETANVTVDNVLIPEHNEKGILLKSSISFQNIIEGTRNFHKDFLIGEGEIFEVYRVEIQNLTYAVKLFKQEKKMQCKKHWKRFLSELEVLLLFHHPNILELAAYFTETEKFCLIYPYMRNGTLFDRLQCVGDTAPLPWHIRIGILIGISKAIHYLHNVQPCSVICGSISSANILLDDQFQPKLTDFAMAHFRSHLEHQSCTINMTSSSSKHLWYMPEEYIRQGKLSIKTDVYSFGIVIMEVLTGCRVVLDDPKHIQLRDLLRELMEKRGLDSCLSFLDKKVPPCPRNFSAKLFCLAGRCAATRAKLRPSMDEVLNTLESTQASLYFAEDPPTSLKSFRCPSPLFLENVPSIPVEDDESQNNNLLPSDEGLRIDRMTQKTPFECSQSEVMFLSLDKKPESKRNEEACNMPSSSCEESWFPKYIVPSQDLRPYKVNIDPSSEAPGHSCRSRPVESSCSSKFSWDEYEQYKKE
SMILES,assay,conditions,remaining binding [%]
O=C(Nc1c[nH]nc1C(=O)NC1CCNCC1)c1cc(F)cc(F)c1,"binding, competition with immobilised ligand",1 µM,100
C[C@@H]1CCN(c2nccc(-c3cnn4ncccc34)n2)C1,binding,1 µM,52
CNC(=O)[C@@H]1CC[C@@H](n2c(-c3ccc4cnccc4c3)nc3ccc(C(=O)NCc4cccc(C(N)=O)c4)cc32)C1,"binding, competition with immobilised ligand",1 µM,97
COc1ncc2cc3ccccc3nc2c1C#N,"cell-free assay, competition with immobilised ligand",5 µM,94
Cc1cnn2ncc(-c3ccnc(N(C)C)n3)c2c1,binding,1 µM,70
CS(=O)(=O)N1CCCC(NC(=O)[C@H](CCC2CCCCC2)NC(=O)c2ccc(CNc3ncnc4c3nnn4-c3ccccc3)cc2)C1 (stereo partly drawn),"cell-free assay, competition with immobilised ligand",0.1 µM,100
c1cncc(-c2cccc(Nc3nccc(NC4CCCCC4)n3)c2)c1,"binding, competition with immobilised ligand",10 µM,4.5
COc1ccnn2ncc(-c3ccnc(N(C)C)n3)c12,binding,1 µM,91
O=C(NCCCN1CCOCC1)c1ccc(Nc2nccc(-c3cc4ccccc4s3)n2)cc1,"binding, competition with immobilised ligand",1 µM,8.4
O=C(NCc1ncc(C(F)(F)F)cc1Cl)c1ccc2c(c1)C1(CCS(=O)(=O)CC1)[C@H](C1CC1)N2S(=O)(=O)c1ccc(F)cc1,"cell-free assay, competition with immobilised ligand",1 µM,99
CN(C)c1ncc(F)c(-c2cnn3ncccc23)n1,binding,1 µM,100
FC(F)(F)Oc1cccc(-c2cnc3ccc(-c4ccncc4)nn23)c1,"cell-free assay, competition with immobilised ligand",5 µM,7.6
CCCCN(CCCC)C(=O)CN1C[C@H](c2cc(OC)c3c(c2)OCO3)[C@@H](C(=O)O)[C@@H]1CC(C)(C)CCC,"cell-free assay, competition with immobilised ligand",1 µM,100
F[C@@H]1CCN(c2nccc(-c3cnn4ncccc34)n2)C1,binding,1 µM,100
COc1cnc(Nc2cccc(S(N)(=O)=O)c2)nc1N1CCN(c2ccccc2)C(=O)C1,"binding, competition with immobilised ligand",1 µM,100
N#Cc1ccc(Nc2ccc3[nH]c(=O)[nH]c3c2)c(Cl)c1,"cell-free assay, competition with immobilised ligand",1 µM,94
O=C(c1ccc(Nc2nccc(-c3cc4ccccc4s3)n2)cc1)N1CCC(N2CCCC2)CC1,"binding, competition with immobilised ligand",1 µM,14
O=C1CCc2cc(Nc3cc(OC4CCOCC4)c([N+](=O)[O-])cc3Cl)ccc2N1,"cell-free assay, competition with immobilised ligand",1 µM,98
O=C(NCCCN1CCOCC1)c1ccc(Nc2ncc(Cl)c(-c3ccc(Cl)s3)n2)cc1,"binding, competition with immobilised ligand",1 µM,13
Nc1cnc(N2CCc3cc(S(=O)(=O)Nc4c(F)cc(Cl)cc4F)cc(N4CCCC4=O)c32)nc1,"cell-free assay, competition with immobilised ligand",1 µM,89
CC1CCCN1c1nccc(-c2cnn3ncccc23)n1 (stereo not drawn),binding,1 µM,72
